This passage reports CC50, Selectivity index and EC50 results from ChEMBL document CHEMBL1127499, “S-glucosylated hydantoins as new antiviral agents” (1994).

Structures are written as SMILES.

What all share (assay type): functional
Assay [1] deals with Vero. The assay can be described thus: Cytotoxic dose of compound required to reduce the viability of normal uninfected vero cells by 50%. The conditions noted are these: Chlorocebus sabaeus, read-out: CD50 (the source's name). Put shortly:
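Uninfected Vero cells were grown with compound, and cytotoxicity was read as concentration-dependent inhibition of cell proliferation relative to control cultures. CD50 is the dose reducing viability by 50%, mean of three independent determinations.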

The nature of assay [2]: Selectivity index against HSV-2 was determined as CD50/ED50 ratio. Put shortly:
(§1)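 CD50 (50% reduction of proliferation of uninfected Vero cells) divided by ED50 (50% protection against HSV-1 or HSV-2 in Vero cells, antigen ELISA after 5 days). Each is the mean of three independent determinations.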

Assay [3] concerns Vero. The assay can be described thus: Antiviral activity against HSV-2 (Herpes simplex virus) in vero cells. The settings on record: Chlorocebus sabaeus, read-out: ED50 (the source's name). The procedure, abridged: (§2)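 Vero target cells infected with HSV-1 McIntyre or HSV-2 MS for 2.5 h, washed, then mixed 1:50 with uninfected Vero cells preincubated 2.5 h with compound. Virus antigen in culture medium measured by HSV-1/HSV-2 antigen ELISA. ED50 is the dose giving 50% protection, mean of three independent determinations.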

A short description of assay [4]: Selectivity index against HSV-1 was determined as CD50/ED50 ratio. Put shortly:
as §1

In assay [5] the test system is Vero. The assay can be described thus: Antiviral activity against HSV-1 (Herpes simplex virus) in vero cells. The conditions noted are these: Chlorocebus sabaeus, read-out: ED50 (the source's name). The procedure, abridged: as §2

For the compound `CC(=O)OCC1OC(SC2=N/C(=C\c3cccs3)C(=O)N2c2cccc(C)c2)C(OC(C)=O)C(OC(C)=O)C1OC(C)=O` (stereo not drawn), the CC50 in the assay with Vero [1] stood at 25 µM. In addition, the figures for the Selectivity index in assay [2] and in assay [4] were 1.3 and 2.5, respectively. Moreover, the EC50 in the assay on Vero [3] is 19 µM; in the assay with Vero [5], 10 µM.

With `Nc1nc2c(ncn2COCCO)c(=O)[nH]1` [ACYCLOVIR], in the assay on Vero [1], the CC50 is greater than 50 µM. Besides, the Selectivity index in assay [2] and in assay [4] was greater than 100 in each case. Moreover, the EC50 in the assay on Vero [3] and with Vero [5] was 0.5 µM throughout.

On to `CC(=O)OCC1OC(Sc2nc(/C=C3\C=Nc4ccccc43)c(O)n2-c2ccccc2)C(OC(C)=O)C(OC(C)=O)C1OC(C)=O` (stereo not drawn), for which the CC50 in the assay on Vero [1] was greater than 100 µM. In addition, the Selectivity index in assay [2] was greater than 2.5; in assay [4] it was greater than 2.2. In addition, the EC50 amounted to 40 µM in the assay on Vero [3] and 46 µM in the assay with Vero [5].

For `CC(=O)OCC1OC(SC2=N/C(=C\c3ccccc3)C(=O)N2c2ccccc2)C(OC(C)=O)C(OC(C)=O)C1OC(C)=O` (stereo not drawn), the CC50 in the assay on Vero [1] was greater than 100 µM. The values for the EC50 in the assay on Vero [3] and in the assay on Vero [5] were 100 µM and greater than 100 µM, respectively.

Consider `CCOC(=O)c1ccc(N2C(=O)/C(=C/c3cccs3)N=C2SC2OC(COC(C)=O)C(OC(C)=O)C(OC(C)=O)C2OC(C)=O)cc1` (stereo not drawn), for which the CC50 with Vero [1] came to 46 µM. The Selectivity index in assay [2] worked out at 1; in assay [4] it was 1.4. Besides, the EC50 in the assay on Vero [3] is 46 µM; in the assay on Vero [5], 32 µM.

With `O=c1[nH]c(=O)n([C@H]2C[C@H](O)[C@@H](CO)O2)cc1/C=C/Br` [BRIVUDINE], the CC50 with Vero [1] was greater than 100 µM. Also, the Selectivity index was greater than 15 in assay [2] and greater than 333 in assay [4]. In addition, the EC50 was 6.8 µM in the assay with Vero [3] and 0.3 µM in the assay with Vero [5].

Consider `CC(=O)OCC1OC(SC2=N/C(=C\c3cccs3)C(=O)N2c2ccccc2)C(OC(C)=O)C(OC(C)=O)C1OC(C)=O` (stereo not drawn), for which the CC50 in the assay on Vero [1] came out at 24 µM. In addition, the figures for the Selectivity index in assay [2] and in assay [4] were 34 and 60, respectively. Moreover, the EC50 was determined as 0.7 µM in the assay with Vero [3] and 0.4 µM with Vero [5].

For `CC(=O)OCC1OC(SC2=NC(=C(C)C)C(=O)N2c2ccccc2)C(OC(C)=O)C(OC(C)=O)C1OC(C)=O` (stereo not drawn), the CC50 with Vero [1] is greater than 200 µM. For the same compound, the values for the Selectivity index in assay [2] and in assay [4] were greater than 2 and greater than 1.6, respectively. Further, the EC50 came to 100 µM in the assay with Vero [3] and 119 µM in the assay with Vero [5].

For the compound `COc1ccc(N2C(=O)/C(=C/c3cccs3)N=C2SC2OC(COC(C)=O)C(OC(C)=O)C(OC(C)=O)C2OC(C)=O)cc1` (stereo not drawn), the CC50 in the assay on Vero [1] stood at 35 µM. Besides, the Selectivity index in assay [2] and in assay [4] was 1.3 throughout. The EC50 in the assay on Vero [3] and in the assay with Vero [5] was 27 µM in each case.

As for `CC(=O)OCC1OC(SC2=N/C(=C\c3cccs3)C(=O)N2c2ccc(Cl)cc2)C(OC(C)=O)C(OC(C)=O)C1OC(C)=O` (stereo not drawn), in the assay with Vero [1], the CC50 stood at 20 µM. The Selectivity index in assay [2] was 20; in assay [4], 33. In addition, the EC50 came to 1 µM in the assay with Vero [3] and 0.6 µM with Vero [5].
